Assay results from ChEMBL document CHEMBL1150966, “New iridoids from the medicinal plant Barleria prionitis with potent activity against respiratory syncytial virus” (J Nat Prod, 1998).
In brackets after ≈: the same amount, converted by molar mass. Activity calls are given as the source filed them. The rule behind the calls is not given here.

Tests used:
[1] = Cytotoxicity against human Hep2 cells; format: cell-based, HEp-2; details: for IC50: Homo sapiens, HEp-2
Procedure, shortened: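 Cytotoxicity to Hep-2 cells was measured under the same conditions as the viral CPE assay. It is reported in µg/mL as the 50% inhibitory concentration (IC50).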

[2] = test system: Respiratory syncytial virus; test: Antiviral activity against respiratory syncytial virus A2 in human Hep2 cells assessed as inhibition of virus-induced cytopathic effect; format: functional, organism-based; details: HEp-2
Procedure, shortened: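 Cell-based viral cytopathic effect (CPE) assay with RSV strain A2 in Hep-2 cells. Antiviral activity is expressed in µg/mL as the 50% effective concentration (EC50).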

[3] = Selectivity index, ratio of IC50 for human Hep2 cells to EC50 for respiratory syncytial virus A2; format: toxicity, cell-based, HEp-2; details: for selectivity ratio: Hep2 cells, read-out: Ratio IC50/EC50
Procedure, shortened: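 The selectivity index is IC50/EC50. The IC50 is for Hep-2 cytotoxicity and the EC50 is for RSV A2 CPE inhibition, both in µg/mL from the same CPE assay conditions.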

| Compound | Activity ([1]; human, hep-2) | Activity [2] | Activity ([3]; hep-2) | IC50 [1] [µg/mL] | EC50 [2] [µg/mL] | selectivity ratio [3] |
| --- | --- | --- | --- | --- | --- | --- |
| COC(=O)C1=CO[C@@H](O[C@@H]2O[C@H](CO)[C@@H](O)[C@H](O)[C@H]2O)[C@H]2[C@@H]1[C@H](O)C[C@]2(C)OC(C)=O [BARLERIN] | Not Active | inactive | Not Active |  |  |  |
| COC(=O)C1=CO[C@@H](O[C@@H]2O[C@H](CO)[C@@H](O)[C@H](O)[C@H]2O)[C@H]2[C@@H]1[C@H](OC(=O)/C=C\c1ccc(O)cc1)C[C@]2(C)OC(C)=O |  |  |  | 42 (≈ 70.6 µM) | 2.46 (≈ 4.14 µM) | 17 |
| C[C@@H]1O[C@@H](O[C@@H]2[C@@H](O)[C@H](OCCc3ccc(O)c(O)c3)O[C@H](CO)[C@H]2OC(=O)/C=C/c2ccc(O)c(O)c2)[C@H](O)[C@H](O)[C@H]1O [ACETOSIDE] |  |  |  | 76.9 (≈ 123 µM) |  | 85.4 |
| COC(=O)C1=CO[C@@H](O[C@@H]2O[C@H](CO)[C@@H](O)[C@H](O)[C@H]2O)[C@H]2[C@@H]1[C@H](OC(=O)/C=C/c1ccc(O)cc1)C[C@]2(C)OC(C)=O |  |  |  | 42 (≈ 70.6 µM) | 2.46 (≈ 4.14 µM) | 17 |
